In ChEMBL document CHEMBL1154113, “Synthesis, cannabinoid receptor affinity, molecular modeling studies and in vivo pharmacological evaluation of new substituted 1-aryl-5-(1H-pyrrol-1-yl)-1H-pyrazole-3-carboxamides. 2. Effect of the 3-carboxamide substituent on the affinity and selectivity profile” (Bioorg Med Chem, 2009):
The source made the active and inactive calls. The calls are words filed in the database; no cut-off is given here.

Assays:
[1] = biological target: Cannabinoid receptor 1 (Homo sapiens, UniProt P21554); assay: biochemical; assay type: cell-based, HEK293
[2] = biological target: Cannabinoid receptor 2 (Homo sapiens, UniProt P34972); assay: Displacement of [3H]CP-55940 from human recombinant CB2 receptor expressed in HEK cells; assay type: cell-based, HEK293
[3] = species: Homo sapiens; assay: Selectivity index, ratio of Ki for human recombinant CB2 receptor to Ki for human recombinant CB1 receptor
[4] = test system: Rattus norvegicus; assay: Reduction in cumulative water intake in Wistar rat at 0.1 to 10 mg/kg, ip after 1440 mins; assay type: functional, organism-based
Procedure, shortened: (§1)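 Adult male Wistar rats, about 400 g, housed singly under an inverted 12:12 h cycle, with free access to chow and water. Groups of n = 6–8 were matched on body weight and intake and given 0, 0.1, 1 or 10 mg/kg ip, suspended in saline with a few drops of Tween 80, 30 min before lights off. Food and water were weighed at 60–360 and 1440 min. Newman–Keuls test against vehicle.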

[5] = test system: Rattus norvegicus; assay: Reduction in food intake in Wistar rat at 1 mg/kg, ip after 1440 mins; assay type: functional, organism-based; design: dose 1 mg/kg
Procedure, shortened: as §1

[6] = test system: Rattus norvegicus; assay: Reduction in cumulative food intake in Wistar rat at 1 mg/kg, ip measured 360 mins after lights off; assay type: functional
Procedure, shortened: as §1

[7] = test system: Rattus norvegicus; assay: Reduction in food intake in Wistar rat at 10 mg/kg, ip after 1440 mins; assay type: functional, organism-based; design: dose 10 mg/kg
Procedure, shortened: as §1

[8] = test system: Rattus norvegicus; assay: Reduction in cumulative food intake in Wistar rat at 10 mg/kg, ip measured 360 mins after lights off; assay type: functional; settings: 6 h, route intraperitoneal
Procedure, shortened: as §1

[9] = test system: Rattus norvegicus; assay: Reduction in cumulative water intake in Wistar rat at 0.1 to 10 mg/kg, ip measured 360 mins after lights off; assay type: functional, organism-based
Procedure, shortened: as §1

[10] = test system: Rattus norvegicus; assay: Reduction in cumulative food intake in Wistar rat at 10 mg/kg, ip measured 60 mins after lights off relative to control; assay type: functional; settings: 1 h, route intraperitoneal
Procedure, shortened: as §1

Cannabinoid receptor 2, sequence (P34972 whole entry): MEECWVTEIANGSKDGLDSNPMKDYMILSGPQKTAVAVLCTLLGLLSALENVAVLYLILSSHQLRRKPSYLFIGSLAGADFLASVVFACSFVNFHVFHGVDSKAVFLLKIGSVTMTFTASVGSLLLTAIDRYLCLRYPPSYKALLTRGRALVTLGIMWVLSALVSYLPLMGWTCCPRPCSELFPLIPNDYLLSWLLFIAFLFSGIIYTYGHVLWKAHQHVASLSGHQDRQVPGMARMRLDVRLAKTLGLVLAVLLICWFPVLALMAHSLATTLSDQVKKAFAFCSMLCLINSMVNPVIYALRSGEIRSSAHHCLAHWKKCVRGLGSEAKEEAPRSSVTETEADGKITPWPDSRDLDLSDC
Cannabinoid receptor 1, sequence (P21554 whole entry): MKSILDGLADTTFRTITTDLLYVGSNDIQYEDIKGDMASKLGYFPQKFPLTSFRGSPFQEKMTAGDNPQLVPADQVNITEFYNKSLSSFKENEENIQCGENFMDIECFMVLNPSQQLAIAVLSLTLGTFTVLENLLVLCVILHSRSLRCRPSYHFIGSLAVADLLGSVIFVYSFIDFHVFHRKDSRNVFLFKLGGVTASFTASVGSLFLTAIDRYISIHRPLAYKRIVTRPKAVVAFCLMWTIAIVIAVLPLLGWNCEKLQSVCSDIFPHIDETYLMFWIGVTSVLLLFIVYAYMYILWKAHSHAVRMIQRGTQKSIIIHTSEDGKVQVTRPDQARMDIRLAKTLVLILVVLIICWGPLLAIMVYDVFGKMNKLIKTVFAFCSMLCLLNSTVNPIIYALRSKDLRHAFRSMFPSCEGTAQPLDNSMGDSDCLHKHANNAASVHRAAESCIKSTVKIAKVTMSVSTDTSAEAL

Structure (SMILES)	Ki [1] [nM]	Ki [2] [nM]	Ratio Ki [3]	other results
Cc1c(C(=O)Nc2ccc(Cl)cc2)nn(-c2ccc(F)cc2F)c1-n1cccc1	2100	> 3940	3.76	–
Cc1c(C(=O)NC2CCCC2)nn(-c2ccc(F)cc2F)c1-n1cccc1	2400	1100	0.46	–
Cc1c(C(=O)NCc2ccc(Cl)c(Cl)c2)nn(-c2ccc(Cl)cc2Cl)c1-n1c(C)ccc1C	–	–	141	Activity [4]: inactive; Activity [5]: Active; inhibition in vivo at 1 mg/kg ([6]; 6 h, route intraperitoneal): 15%; Activity [7]: Active; inhibition in vivo at 10 mg/kg [8]: 25%; Activity [9]: inactive
Cc1c(C(=O)NCCc2ccc(Cl)c(Cl)c2)nn(-c2ccc(Cl)cc2Cl)c1-n1cccc1	157	> 3940	> 25.1	–
Cc1c(C(=O)NC2CCCCCC2)nn(-c2ccc(F)cc2F)c1-n1cccc1	560	200	0.36	–
Cc1c(C(=O)NCc2ccc(Cl)cc2)nn(-c2ccc(Cl)c(Cl)c2)c1-n1c(C)ccc1C	100	790	7.9	–
COc1cc(CNC(=O)c2nn(-c3ccc(F)cc3F)c(-n3c(C)ccc3C)c2C)c(Br)c(OC)c1OC	165	373	2.26	–
Cc1c(C(=O)NC(c2ccccc2)c2ccc(Cl)cc2)nn(-c2ccc(Cl)c(Cl)c2)c1-n1c(C)ccc1C (stereo not drawn)	> 2820	> 3940	–	–
Cc1c(C(=O)NC2CCCC2)nn(-c2ccc(Cl)c(Cl)c2)c1-n1cccc1	50	12	0.24	–
Cc1c(C(=O)NC23CC4CC(CC(C4)C2)C3)nn(-c2ccc(Cl)c(Cl)c2)c1-n1cccc1	31	20	0.65	–
Cc1c(C(=O)NCc2ccc(Cl)cc2)nn(-c2ccc(F)cc2F)c1-n1c(C)ccc1C	56	> 3940	> 70.4	–
Cc1c(C(=O)NCCc2ccc(Cl)cc2)nn(-c2ccc(Cl)cc2Cl)c1-n1cccc1	70	> 3940	> 56.2	–
Cc1c(C(=O)Nc2ccc(Cl)cc2)nn(-c2ccc(Cl)cc2Cl)c1-n1cccc1	120	80	0.67	–
Cc1c(C(=O)NCCc2ccc(Cl)cc2)nn(-c2ccc(Cl)c(Cl)c2)c1-n1cccc1	240	1200	5	–
Cc1c(C(=O)NCc2ccc(Cl)cc2)nn(-c2ccc(Cl)cc2Cl)c1-n1c(C)ccc1C	90	> 3940	> 43.8	–
Cc1c(C(=O)NCCc2ccc(Cl)c(Cl)c2)nn(-c2ccc(Cl)cc2Cl)c1-n1c(C)ccc1C	117	> 3940	> 33.4	–
Cc1c(C(=O)Nc2ccc(Cl)cc2)nn(-c2ccc(Cl)cc2Cl)c1-n1c(C)ccc1C	96	> 3940	> 41	–
Cc1c(C(=O)NCCc2ccc(Cl)cc2Cl)nn(-c2ccc(F)cc2F)c1-n1cccc1	380	667	1.75	–
Cc1c(C(=O)NCCc2ccc(Cl)cc2Cl)nn(-c2ccc(Cl)cc2Cl)c1-n1cccc1	218	> 3940	> 18.1	–
Cc1c(C(=O)NCc2ccc(Cl)cc2)nn(-c2ccc(Cl)cc2Cl)c1-n1cccc1	140	940	6.71	–
Cc1c(C(=O)NC2CCCCC2)nn(-c2ccc(Cl)c(Cl)c2)c1-n1cccc1	–	–	0.3	–
Cc1c(C(=O)NCCc2ccc(Cl)c(Cl)c2)nn(-c2ccc(F)cc2F)c1-n1cccc1	310	1290	4.16	–
Cc1c(C(=O)NC23CC4CC(CC(C4)C2)C3)nn(-c2ccc(Cl)c(Cl)c2)c1-n1c(C)ccc1C	5.6	12	2.14	–
Cc1c(C(=O)NC2CCCCCC2)nn(-c2ccc(F)cc2F)c1-n1c(C)ccc1C	56	110	1.96	–
Cc1c(C(=O)NC2CCCC2)nn(-c2ccc(Cl)c(Cl)c2)c1-n1c(C)ccc1C	36	12	0.33	–
Cc1c(C(=O)NC2CCCC2)nn(-c2ccc(Cl)cc2Cl)c1-n1c(C)ccc1C	150	310	2.07	–
COc1ccc(CCNC(=O)c2nn(-c3ccc(Cl)cc3Cl)c(-n3c(C)ccc3C)c2C)cc1Cl	112	3480	31.1	–

Structure (SMILES)	Ki [1] [nM]	Ki [2] [nM]	Ratio Ki [3]	other results
Cc1c(C(=O)NCCc2ccc(Cl)cc2Cl)nn(-c2ccc(Cl)cc2Cl)c1-n1c(C)ccc1C	156	> 3940	> 25.2	–
Cc1c(C(=O)NCCc2ccc(Cl)cc2)nn(-c2ccc(F)cc2F)c1-n1cccc1	80	> 3940	> 49.2	–
Cc1c(C(=O)NC2CCCC2)nn(-c2ccc(Cl)cc2Cl)c1-n1cccc1	84	170	2.02	–
Cc1c(C(=O)NC(C)c2ccccc2)nn(-c2ccc(Cl)c(Cl)c2)c1-n1c(C)ccc1C (stereo not drawn)	80	5.7	0.071	–
Cc1c(C(=O)NCCc2ccc(Cl)cc2Cl)nn(-c2ccc(F)cc2F)c1-n1c(C)ccc1C	41	721	17.6	–
Cc1c(C(=O)NC2CCCCCC2)nn(-c2ccc(Cl)c(Cl)c2)c1-n1c(C)ccc1C	12	4.2	0.35	–
Cc1c(C(=O)Nc2ccc(Cl)cc2)nn(-c2ccc(Cl)c(Cl)c2)c1-n1c(C)ccc1C	> 2820	> 3940	–	–
Cc1c(C(=O)NC2CCCC2)nn(-c2ccc(F)cc2F)c1-n1c(C)ccc1C	840	900	1.07	–
Cc1c(C(=O)NCc2ccc(Cl)cc2)nn(-c2ccc(F)cc2F)c1-n1cccc1	340	3400	10	–
COc1cc(CNC(=O)c2nn(-c3ccc(Cl)cc3Cl)c(-n3cccc3)c2C)c(Br)c(OC)c1OC	227	609	2.68	–
Cc1c(C(=O)N[C@@H](C)C2CCCCC2)nn(-c2ccc(Cl)c(Cl)c2)c1-n1cccc1	3.4	2.4	0.71	–
Cc1c(C(=O)NC2CCCCCC2)nn(-c2ccc(Cl)cc2Cl)c1-n1c(C)ccc1C	56	80	1.43	–
Cc1c(C(=O)NCCc2ccc(Cl)cc2)nn(-c2ccc(Cl)c(Cl)c2)c1-n1c(C)ccc1C	390	> 3940	> 10.1	–
Cc1c(C(=O)NCCc2ccc(Cl)c(Cl)c2)nn(-c2ccc(F)cc2F)c1-n1c(C)ccc1C	54	> 3940	> 73	–
COc1ccc(CCNC(=O)c2nn(-c3ccc(Cl)cc3Cl)c(-n3cccc3)c2C)cc1Cl	368	2890	7.84	–
Cc1c(C(=O)Nc2ccc(Cl)cc2)nn(-c2ccc(F)cc2F)c1-n1c(C)ccc1C	560	> 3940	> 7.04	–
COc1ccc(CCNC(=O)c2nn(-c3ccc(F)cc3F)c(-n3cccc3)c2C)cc1Cl	948	1940	2.05	–
Cc1c(C(=O)NCCc2ccc(Cl)cc2)nn(-c2ccc(F)cc2F)c1-n1c(C)ccc1C	50	> 3940	> 78.8	Activity [4]: inactive; Activity [6]: Active; inhibition in vivo at 10 mg/kg [10]: 40%; Activity [7]: Active; inhibition in vivo at 10 mg/kg [8]: 25%; Activity [9]: inactive
Cc1c(C(=O)N[C@H](C)C2CCCCC2)nn(-c2ccc(Cl)c(Cl)c2)c1-n1cccc1	14	1.6	0.11	–
COc1ccc(CCNC(=O)c2nn(-c3ccc(F)cc3F)c(-n3c(C)ccc3C)c2C)cc1Cl	99	> 3940	> 39.8	–
Cc1c(C(=O)NC2CCCCCC2)nn(-c2ccc(Cl)cc2Cl)c1-n1cccc1	20	20	1	–
COc1cc(CNC(=O)c2nn(-c3ccc(F)cc3F)c(-n3cccc3)c2C)c(Br)c(OC)c1OC	345	739	2.14	–
Cc1c(C(=O)Nc2ccc(Cl)cc2)nn(-c2ccc(Cl)c(Cl)c2)c1-n1cccc1	1300	790	0.61	–
COc1cc(CNC(=O)c2nn(-c3ccc(Cl)cc3Cl)c(-n3c(C)ccc3C)c2C)c(Br)c(OC)c1OC	144	553	3.84	–
Cc1c(C(=O)NC2CCCCCC2)nn(-c2ccc(Cl)c(Cl)c2)c1-n1cccc1	5.6	1.3	0.23	–
Cc1c(C(=O)NCc2ccc(Cl)cc2)nn(-c2ccc(Cl)c(Cl)c2)c1-n1cccc1	70	100	1.43	–
Cc1c(C(=O)NCCc2ccc(Cl)cc2)nn(-c2ccc(Cl)cc2Cl)c1-n1c(C)ccc1C	30	> 3940	> 131	–
